Target: Albumin (Homo sapiens, UniProt P02768)
Assay: Binding affinity to first site on human serum albumin by SPR
In short: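 SPR on a BIACORE 3000 at 25°C. HSA was amine-coupled to a CM5 chip at 40 µg/ml in 10 mM acetate, pH 5.2. Drug was injected from 400 µM to 0.1 µM in twofold dilutions in PBS with 5% DMSO at 50 µl/min, with 30 s association and 30 s dissociation. Responses were reference-subtracted, read 10 s into the injection and DMSO-corrected. Dose-response curves gave KD or fraction of sites occupied.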

Albumin, sequence (P02768 whole entry): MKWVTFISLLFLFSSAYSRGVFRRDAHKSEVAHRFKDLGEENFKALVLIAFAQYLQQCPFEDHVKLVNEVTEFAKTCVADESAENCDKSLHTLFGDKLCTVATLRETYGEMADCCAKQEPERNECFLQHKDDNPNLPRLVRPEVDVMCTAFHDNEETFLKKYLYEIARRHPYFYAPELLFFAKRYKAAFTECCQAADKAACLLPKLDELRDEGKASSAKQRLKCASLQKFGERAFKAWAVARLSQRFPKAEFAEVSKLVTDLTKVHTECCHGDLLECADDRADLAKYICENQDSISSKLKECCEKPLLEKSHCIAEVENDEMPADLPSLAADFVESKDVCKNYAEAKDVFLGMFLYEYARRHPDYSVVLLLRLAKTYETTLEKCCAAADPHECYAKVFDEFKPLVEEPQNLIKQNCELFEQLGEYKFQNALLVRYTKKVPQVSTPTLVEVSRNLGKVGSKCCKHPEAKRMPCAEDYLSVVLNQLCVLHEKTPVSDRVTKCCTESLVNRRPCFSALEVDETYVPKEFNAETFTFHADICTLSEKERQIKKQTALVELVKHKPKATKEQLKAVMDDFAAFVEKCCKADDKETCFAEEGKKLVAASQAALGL

| Kd [µM] | SMILES |
| --- | --- |
| 12 | COc1ccc(OC)c(/C=C2\SC(=S)N(C(C(=O)O)c3ccccc3)C2=O)c1 (configuration not stated) [2-[(5Z)-5-[(2,5-dimethoxyphenyl)methylidene]-4-oxo-2-sulfanylidene-3-thiazolidinyl]-2-phenylacetic acid] |
| 12 | CN(C)c1ccc(O)c2c1C[C@H]1C[C@H]3[C@H](N(C)C)C(=O)C(C(N)=O)C(=O)[C@@]3(O)C(=O)C1C2=O (some centres not stated) [Klinomycin] |

Source: BindingDB's records for doi:10.1128/AAC.00971-08 (Cnrs-Cpbs/Umr 5236, 2009)
